The record followed here is ChEMBL document CHEMBL1131063 (J Med Chem, 1998).

In assay [1] the target is Phospholipase A2, major isoenzyme (Sus scrofa) (UniProt P00592). Description: Inhibitory activity against Porcine pancreatic secretory Phospholipase A2 at 10 uM. A digest of the protocol: (§1)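 Enzyme diluted in 100 mM Tris-HCl, 1 mM CaCl2, pH 7.5; preincubated 5 min at 37 °C with test compound or vehicle, then 15 min with autoclaved oleate-labeled membranes as substrate. Stopped with ice-cold BSA in saline (final 0.07% w/v), centrifuged 2500g 10 min at 4 °C. Supernatant radioactivity counted by liquid scintillation; percent inhibition at 10 μM, means ± SEM, n = 6.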
Phospholipase A2, major isoenzyme (Sus scrofa), sequence (P00592 23-146 limits assumed): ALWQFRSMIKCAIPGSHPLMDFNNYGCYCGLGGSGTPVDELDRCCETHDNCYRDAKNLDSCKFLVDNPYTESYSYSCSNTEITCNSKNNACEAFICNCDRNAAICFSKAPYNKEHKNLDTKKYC

Assay [2] deals with T1, Phospholipase A2 (Apis mellifera) (UniProt P00630).
T1 sequence (whole entry): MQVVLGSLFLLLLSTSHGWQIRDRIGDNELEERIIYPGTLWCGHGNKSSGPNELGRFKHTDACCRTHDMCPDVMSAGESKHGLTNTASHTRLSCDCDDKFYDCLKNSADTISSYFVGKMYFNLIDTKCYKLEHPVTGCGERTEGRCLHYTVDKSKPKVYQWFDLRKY
Description: Inhibitory activity against bee secretory Phospholipase A2 enzyme at 10 uM.

Assay [3] deals with T1, Phospholipase A2 (Apis mellifera). Description: Inhibitory activity against bee secretory Phospholipase A2 enzyme when pre-incubated for 15 minutes. Put shortly: (§2)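 Bee venom PLA2 was incubated at 41 °C with the test compound or methanol (control) in 100 mM Tris-HCl, 1 mM CaCl2, pH 7.5, for varied preincubation times. It was then diluted 2-fold with Tris buffer or with hydroxylamine (final 50 mM, pH 7.5) and held 2 h at 41 °C. PLA2 activity was then assayed. Final compound concentrations were 5–50 μM. n = 6.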

Assay [4] has the same target. Put plainly: Inhibitory activity against bee secretory Phospholipase A2 enzyme when pre-incubated for 5 minutes. Put shortly: as §2
Assay [5] shares this target. Description: Inhibitory activity against bee secretory Phospholipase A2 enzyme when pre-incubated for 60 minutes. Put shortly:
as §2

Assay [6] has the same target. Put plainly: Inhibitory activity against bee secretory Phospholipase A2 enzyme when pre-incubated with Hydroxylamine for 15 minutes. Put shortly:
as §2

The target is the same in assay [7]. Put plainly: Inhibitory activity against bee secretory Phospholipase A2 enzyme when pre-incubated with Hydroxylamine for 5 minutes. A digest of the protocol:
as §2

For assay [8] the target is unchanged. Put plainly: Inhibitory activity against bee secretory Phospholipase A2 enzyme when pre-incubated with Hydroxylamine for 60 minutes. A digest of the protocol: as §2
Assay [9] has the same target. Put plainly: Inhibitory activity against bee secretory Phospholipase A2 enzyme when pre-incubated with Tris buffer for 15 minutes. A digest of the protocol:
as §2

Assay [10] has the same target. Description: Inhibitory activity against bee secretory Phospholipase A2 enzyme when pre-incubated with Tris buffer for 5 minutes. A digest of the protocol: as §2
For assay [11] the target is unchanged. Put plainly: Inhibitory activity against bee secretory Phospholipase A2 enzyme when pre-incubated with Tris buffer for 60 minutes. Put shortly:
as §2

For assay [12], the target named is T2, Phospholipase A2, membrane associated (Homo sapiens) (UniProt P14555).
T2 sequence (whole entry): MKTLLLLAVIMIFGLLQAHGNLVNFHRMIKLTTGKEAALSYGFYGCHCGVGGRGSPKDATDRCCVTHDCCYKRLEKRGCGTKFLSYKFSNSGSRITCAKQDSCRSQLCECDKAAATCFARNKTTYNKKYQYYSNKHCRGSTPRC
Put plainly: Inhibitory activity against human synovial Phospholipase at 10 uM. A digest of the protocol:
as §1

Assay [13] relates to Phospholipase A2 (Naja naja). Description: Inhibitory activity against naja naja secretory Phospholipase A2 at 10 uM. Conditions: snake.
The target of the next assay is T3, Phospholipase A2 (Apis mellifera, UniProt P00630).
T3 sequence (P00630 whole entry): T1 sequence (whole entry)
Put plainly: Inhibitory activity against bee secretory Phospholipase A2 enzyme.

The target in assay [14] is T4, Phospholipase A2, membrane associated (Homo sapiens, UniProt P14555).
T4 sequence (P14555 whole entry): T2 sequence (whole entry)
Put plainly: Inhibitory activity against human synovial recombinant Phospholipase enzyme.

Assay [15] concerns Mus musculus. Put plainly: Inhibitory activity against carrageenan induced paw edema at a oral dose of 10 mg/kg in mouse 5 hours after carrageenan administration. Format: functional. Put shortly: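 Female Swiss mice (20–25 g) were fasted 12 h and dosed orally in ethanol/Tween 80/water (5:5:90), n = 6 per group. One hour later, 0.05 mL of 3% carrageenan was injected subplantar into the right hind paw. Edema was injected minus contralateral paw volume by plethysmometer, expressed as % inhibition versus control. ANOVA with Dunnett's test.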
(The carrageenan paw model is a standard test of acute inflammation.)

The target of assay [16] is T1, Phospholipase A2 (Apis mellifera). Put plainly: Inhibition against bee secretory PLA2 enzyme when pre-incubated for 5 minutes. A digest of the protocol:
as §2

Assay [17] shares this target. Put plainly: Inhibitory activity against secretory PLA2 enzyme (Bee venom) when pre-incubated with Hydroxylamine for 15 minutes. A digest of the protocol: as §2
Assay [18] deals with Mus musculus. Description: Inhibitory activity against carrageenan induced paw edema at a oral dose of 10 mg/kg in mouse 3 hours after carrageenan administration. The format is functional. A digest of the protocol: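 Female Swiss mice (20–25 g), fasted 12 h with water available, in groups of six, dosed orally (0.5 mL) in ethanol/Tween 80/water 5:5:90 1 h before subplantar injection of 0.05 mL 3% w/v carrageenan into right hind paw. Paw volumes read by plethysmometer; edema = injected minus contralateral volume; percent inhibition vs vehicle controls; ANOVA with Dunnett's test.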

For the compound `CC1=C(CC/C(C)=C/CCC2=CC[C@H](C3=CC(=O)O[C@H]3O)O[C@H]2O)C(C)(C)CCC1`, the inhibition (commonly the drop in the measured response relative to a control, in per cent) was found to be 32.3% in assay [1]; 62.5% in assay [2]; 63.3% in assay [3]; 49.5% in assay [4]; 91.1% in [5]; 28% in [6]. For the same compound, the inhibition in assay [7] worked out at 21%; in assay [8] it was 43.1%; in assay [9], 44.2%; in assay [10] it was 42.4%; in assay [11], 47.3%; in assay [12], 93.2%.
As for `C/C=C/CC1=CCC(C2=CC(=O)OC2O)OC1O` (stereo unspecified), the inhibition in assay [1] was determined as 15.1%; in assay [2], 24.8%; in assay [12], 21.2%; in assay [13], 1.8%.
Turning to `O=C1C=C(C2CC=C(Cc3ccccc3)C(O)O2)C(O)O1` (stereo unspecified), the inhibition in assay [1] was 16.1%; in assay [2], 16.1%; in assay [12] it was 11.9%; in assay [13], 7.1%.
In the case of `C/C=C/CC1=CCC(C2=CC(=O)OC2O)OC1` (stereo unspecified), the inhibition amounted to 17.6% in [1], 40.1% in assay [2], 24.8% in [12] and 7.1% in assay [13].
Turning to `CC(C)=CCC/C(C)=C/CC/C(C)=C/CC1=CCC(C2=CC(=O)OC2O)OC1` (stereo unspecified), the inhibition in [1] turned out to be 30%; in assay [2], 71.8%; in assay [3] it was 87.1%; in assay [4], 85.6%; in assay [5], 99.7%; in assay [6] it was 51.1%. For the same compound, the inhibition in [7] worked out at 50.1%; in [8] it was 65.1%; in assay [9], 58.7%; in assay [10] it was 58.5%; in [11], 65.3%; in [12], 63.1%. Moreover, the IC50 (as a rule, the midpoint of a concentration-inhibition curve) at Phospholipase A2 was 1700 nM; in [14], 4200 nM.
`CC1=CCC(C2=CC(=O)OC2O)OC1O` (stereo unspecified): the inhibition came out at 6.8% in assay [1], 14.9% in assay [2], 3.2% in assay [12] and 3% in assay [13].
The matching figures for `CC1=CCC(C2=CC(=O)OC2O)OC1` (stereo unspecified): 5.6%, 8%, 0.1% and 1.4%.
Regarding `C=C1CCC[C@H]2[C@](C)(CCC3=CCC(C4=CC(=O)OC4O)OC3)[C@H](C)CC[C@]12C` (stereo partly specified), the inhibition turned out to be 93.7% in assay [3]; 85.8% in [4]; 100% in assay [5]; 89.4% in [6]; 81.9% in assay [7]; 99.3% in [8]. Further, the inhibition stood at 95.4% in assay [9], 95.4% in [10] and 98.4% in [11].
Regarding `O=C1C=C(C2CC=C(Cc3ccccc3)CO2)C(O)O1` (stereo unspecified), the inhibition in assay [1] amounted to 17.4%; in [2], 30.3%; in assay [12] it was 15.5%; in assay [13], 7.6%.
In the case of `O=C1C=C(C2CC=CCO2)C(O)O1` (stereo unspecified), the inhibition in assay [1] was determined as 0.2%; in assay [2], 9.3%; in assay [12], 42.3%; in assay [13], 10.1%.
For `O=C1C=C(C2CC=CC(O)O2)C(O)O1` (stereo unspecified), the inhibition came to 1% in assay [1], 0.7% in [2], 18.9% in [12] and 5.2% in assay [13].
For the compound `CC(C)=CCC/C(C)=C/CC/C(C)=C/CC1=CCC(C2=CC(=O)OC2O)OC1O` (stereo unspecified), the inhibition in vivo – broadly, the percentage by which the read-out fell short of the control – at 10 mg/kg is 43.2% in the assay on Mus musculus [15] and 42.9% in the assay on Mus musculus [18]. For the same compound, the inhibition in assay [1] worked out at 39.8%; in assay [16], 48.4%; in [2], 84.2%; in assay [3], 70.3%; in [5], 95.1%; in assay [7], 39.1%. Also, the inhibition in [8] was determined as 71.5%; in [9] it was 80.9%; in assay [10] it was 80.8%; in assay [11], 75.2%; in [17], 56.9%; in [12] it was 74.6%. Moreover, in assay [13], the inhibition was 33.6%. Also, the IC50 on Phospholipase A2 came out at 500 nM; in [14], 900 nM.
As to `COc1ccc2c(c1)c(CC(=O)O)c(C)n2C(=O)c1ccc(Cl)cc1` [INDOMETHACIN], the results for the inhibition in vivo at 10 mg/kg in the assay on Mus musculus [15] and with Mus musculus [18] were 42.3% and 40%, respectively.
